# Data taken from ChEMBL document CHEMBL5712901, “DOT1L inhibition blocks multiple myeloma cell proliferation by suppressing IRF4-MYC signaling” (2019).
# Calls of active or inactive are those of the source. The rule behind the calls is not given here.
# Columns and labels:
# RPMI-8226 [1] = experiment: Induction of growth suppression in human RPMI-8226 cells assessed as reduction H3K79me3 at 1 uM for 3 days Western blot analysis; type: functional, cell-based; conditions: time 3.0 day
# Method in brief: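 RPMI-8226 cells treated with 1 μM DOT1L inhibitor or DMSO for 3 days. H3K79 methylation probed by Western blot with […].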
# KMS-12-BM [2] = experiment: Effect on human KMS-12-BM cells assessed as change in IRF4 mRNA level by qRT-PCR analysis; type: functional, cell-based
# Method in brief: (§1)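 Basal MYC and IRF4 mRNA in untreated cells measured by qRT-PCR. Normalized to ACTB; mean of 3 replications ± SEM.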
# MM1.S [3] = experiment: Induction of apoptosis in human MM1.S cells assessed as necrotic cells at 1 uM for 6 days by annexin-V based propidium iodide staining based flow cytometric analysis (reference value: 0.16%); type: functional; conditions: time 6 day
# RPMI-8226 [4] = experiment: Effect on human RPMI-8226 cells assessed as change in Myc mRNA level at 1 uM for 3 days by ChIP-qPCR analysis; type: functional, cell-based; conditions: time 3.0 day
# Method in brief: (§2)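 ChIP-qPCR for H3K79me2 at IRF4-MYC signaling genes after 1 μM inhibitor or DMSO for 3 days. Signal normalized to input DNA. An intergenic region 28 kb upstream of KLF2 served as negative control. Mean of 3 replications ± SEM.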
# MM1.S [5] = experiment: Induction of apoptosis in human MM1.S cells assessed as late apoptotic cells at 1 uM for 6 days by annexin-V based propidium iodide staining based flow cytometric analysis (reference value: 4.85%); type: functional; conditions: time 6 day
# KMS-12-PE [6] = experiment: Effect on human KMS-12-PE cells assessed as change in MYC mRNA level by qRT-PCR analysis; type: functional, cell-based; method in brief: as §1
# RPMI-8226 [7] = experiment: Upregulation of IFN in human RPMI-8226 cells assessed as increase in IFI44 gene at 1 uM for 6 days by qRT-PCR analysis; conditions: time 6.0 day
# KMS-12-BM [8] = experiment: Effect on human KMS-12-BM cells assessed as decrease in IRF4 mRNA level at 1 uM for 6 days by qRT-PCR analysis; type: functional, cell-based; conditions: time 6.0 day
# Method in brief: (§3)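 qRT-PCR of MYC and IRF4 after 1 μM DOT1L inhibitor for 6 days. Normalized to ACTB; mean of 3 replications ± SEM.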
# MM1.S [9] = experiment: Effect on human MM1.S cells assessed as change in IRF4 mRNA level at 1 uM for 3 days by ChIP-qPCR analysis; type: functional, cell-based; conditions: time 3.0 day; method in brief: as §2
# KMS-12-PE [10] = experiment: Antiproliferative activity against human KMS-12-PE cells assessed as reduction in cell viability measured at 1 uM for 18 days; type: functional, cell-based; conditions: time 18.0 day
# RPMI-8226 [11] = experiment: Upregulation of IFN in human RPMI-8226 cells assessed as increase in IFIT1 gene at 1 uM for 6 days by qRT-PCR analysis; conditions: time 6.0 day
# KMS-12-PE [12] = experiment: Antiproliferative activity against human KMS-12-PE cells treated 3 days at 1 uM; type: functional, cell-based; conditions: time 3.0 day
# Method in brief: (§4)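 Cell lines in 6-well plates, 2 × 10^4 to 8 × 10^5 cells/well, exposed to DOT1L inhibitor at 0.25-1 μM or DMSO, with medium and drug refreshed every 3 days. Viability read with Cell Counting Kit-8 on a microplate reader. Values normalized to untreated cells; mean of 3 replications ± SEM.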
# KMS-12-BM [13] = experiment: Effect on human KMS-12-BM cells assessed as decrease in MYC mRNA level at 1 uM for 6 days by qRT-PCR analysis; type: functional, cell-based; conditions: time 6.0 day; method in brief: as §3
# KMS-11 = experiment: Antiproliferative activity against human KMS-11 cells treated 3 days at 1 uM; type: functional, cell-based; conditions: time 3.0 day; method in brief: as §4
# RPMI-8226 [14] = experiment: Induction of apoptosis in human RPMI-8226 cells assessed as viable cells at 1 uM for 6 days by annexin-V based propidium iodide staining based flow cytometric analysis (reference value: 79.67%); type: functional; conditions: RPMI-8226, 144 h, time 6 day, read-out: Activity
# RPMI-8226 [15] = experiment: Induction of apoptosis in human RPMI-8226 cells assessed as late apoptotic cells at 1 uM for 6 days by annexin-V based propidium iodide staining based flow cytometric analysis (reference value: 8.89%); type: functional; conditions: time 6 day
# RPMI-8226 [16] = experiment: Induction of cell cycle arrest in human RPMI-8226 cells assessed as increase in accumulation of cells at G1 phase at 1 uM for 6 days; type: functional, cell-based; conditions: time 6.0 day
# Method in brief: (§5)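 Flow cytometric cell cycle analysis of RPMI-8226 and MM.1S cells treated with 1 μM DOT1L inhibitor or DMSO for 6 days. Sub-G1, G0-G1 and S phase populations scored. Summary is from 3 replications, mean ± SEM.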
# RPMI-8226 [17] = experiment: Upregulation of IFN in human RPMI-8226 cells assessed as increase in ISG15 gene at 1 uM for 6 days by qRT-PCR analysis; conditions: time 6.0 day
# RPMI-8226 [18] = experiment: Induction of apoptosis in human RPMI-8226 cells assessed as necrotic cells at 1 uM for 6 days by annexin-V based propidium iodide staining based flow cytometric analysis (reference value: 3.61%); type: functional; conditions: time 6 day
# RPMI-8226 [19] = experiment: Induction of apoptosis in human RPMI-8226 cells assessed as necrotic cells at 1 uM for 3 days by annexin-V based propidium iodide staining based flow cytometric analysis (reference value: 3.40%); type: functional; conditions: time 3 day
# RPMI-8226 [20] = experiment: Induction of cell cycle arrest in human RPMI-8226 cells assessed as increase in accumulation of cells at G0 phase at 1 uM for 6 days; type: functional, cell-based; conditions: time 6.0 day; method in brief: as §5
# KMS-12-BM [21] = experiment: Antiproliferative activity against human KMS-12-BM cells treated 3 days at 1 uM; type: functional, cell-based; conditions: time 3.0 day; method in brief: as §4
# RPMI-8226 [22] = experiment: Effect on human RPMI-8226 cells assessed as change in PRDM1 mRNA level at 1 uM for 3 days by ChIP-qPCR analysis; type: functional, cell-based; conditions: time 3.0 day; method in brief: as §2
# MM1.S [23] = experiment: Upregulation of IFN in human MM1.S cells assessed as increase in IFITM1 gene at 1 uM for 6 days by qRT-PCR analysis; type: functional, cell-based; conditions: time 6.0 day
# KMS-12-PE [24] = experiment: Effect on human KMS-12-PE cells assessed as change in IRF4 mRNA level by qRT-PCR analysis; type: functional, cell-based; method in brief: as §1
# MM1.S [25] = experiment: Induction of apoptosis in human MM1.S cells assessed as early apoptotic cells at 1 uM for 6 days by annexin-V based propidium iodide staining based flow cytometric analysis (reference value: 14.6%); type: functional; conditions: time 6 day
# MM1.S [26] = experiment: Effect on human MM1.S cells assessed as change in Myc mRNA level at 1 uM for 3 days by ChIP-qPCR analysis; type: functional, cell-based; conditions: time 3.0 day; method in brief: as §2
# RPMI-8226 [27] = experiment: Induction of apoptosis in human RPMI-8226 cells assessed as late apoptotic cells at 1 uM for 6 days by annexin-V based propidium iodide staining based flow cytometric analysis (reference value: 10.5%); type: functional; conditions: time 6 day
# KMS-12-PE [28] = experiment: Effect on human KMS-12-PE cells assessed as decrease in MYC mRNA level at 1 uM for 6 days by qRT-PCR analysis; type: functional, cell-based; conditions: time 6.0 day; method in brief: as §3
# KMS-12-BM [29] = experiment: Effect on human KMS-12-BM cells assessed as change in MYC mRNA level by qRT-PCR analysis; type: functional, cell-based; method in brief: as §1
# MM1.S [30] = experiment: Induction of cell cycle arrest in human MM1.S cells assessed as increase in accumulation of cells at G0 phase at 1 uM for 6 days; type: functional, cell-based; conditions: time 6.0 day; method in brief: as §5
# KMS-12-PE [31] = experiment: Effect on human KMS-12-PE cells assessed as decrease in IRF4 mRNA level at 1 uM for 6 days by qRT-PCR analysis; type: functional, cell-based; conditions: time 6.0 day; method in brief: as §3
SMILES,Activity (RPMI-8226 [1]),Activity (KMS-12-BM [2]),Activity (MM1.S [3]) [%],Activity (RPMI-8226 [4]),Activity (MM1.S [5]) [%],Activity (KMS-12-PE [6]),Activity (RPMI-8226 [7]),Activity (KMS-12-BM [8]),Activity (MM1.S [9]),Activity (KMS-12-PE [10]),Activity (RPMI-8226 [11]),Activity (KMS-12-PE [12]),Activity (KMS-12-BM [13]),Activity (KMS-11),viability at 1 µM (RPMI-8226 [14]) [%],Activity (RPMI-8226 [15]) [%],Activity (RPMI-8226 [16]),Activity (RPMI-8226 [17]),Activity (RPMI-8226 [18]) [%],Activity (RPMI-8226 [19]) [%],other results
CC(C)N(CCCNC(=O)Nc1ccc(C(C)(C)C)cc1)C[C@H]1O[C@@H](n2cc(Br)c3c(N)ncnc32)[C@H](O)[C@@H]1O,Active,Active,0.21,Active,11.7,Active,Active,Active,Active,Active,Active,inactive,Active,Active,66.9,20.2,Active,Active,8.1,6.32,Activity (RPMI-8226 [20]): Active; Activity (KMS-12-BM [21]): Active; Activity (RPMI-8226 [22]): Active; Activity (MM1.S [23]): Active; Activity (KMS-12-PE [24]): Active; Activity (MM1.S [25]): 20.2%; Activity (MM1.S [26]): Active; Activity (RPMI-8226 [27]): 12.9%; Activity (KMS-12-PE [28]): Active; Activity (KMS-12-BM [29]): Active; Activity (MM1.S [30]): Active; Activity (KMS-12-PE [31]): Active
CC(C)N(C[C@H]1O[C@@H](n2cnc3c(N)ncnc32)[C@H](O)[C@@H]1O)[C@H]1C[C@@H](CCc2nc3cc(C(C)(C)C)ccc3[nH]2)C1 [PINOMETOSTAT],Active,Active,0.05,Active,11.4,Active,Active,Active,Active,Active,Active,inactive,Active,Active,50.2,17.5,Active,Active,9.09,6.18,Activity (RPMI-8226 [20]): Active; Activity (KMS-12-BM [21]): Active; Activity (RPMI-8226 [22]): Active; Activity (MM1.S [23]): Active; Activity (KMS-12-PE [24]): Active; Activity (MM1.S [25]): 21.1%; Activity (MM1.S [26]): Active; Activity (RPMI-8226 [27]): 18.3%; Activity (KMS-12-PE [28]): Active; Activity (KMS-12-BM [29]): Active; Activity (MM1.S [30]): Active; Activity (KMS-12-PE [31]): Active
